Reference: ChEMBL document CHEMBL1123541, “Preparation and antitumor activity of 7-substituted 1,2-aziridinomitosenes” (J Med Chem, 1986)

Legend:
P388 [1] = experiment: Compound was tested for antitumor activity against P388 Murine leukemia in BDF1 female mice at a dose of 6.4 mg/kg per injection; assay type: functional, Mus musculus
How it was run: (§1)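 P388 ascites cells (10^6) implanted ip into BDF1 female mice. Aziridinomitosene given on day 1 only, six mice per dose; ten saline-treated mice on day 1 only as controls. Read-out is median survival time in days, %T/C = MST treated/MST control × 100, with 125 taken as significant. Mitomycin C run as a positive control at its optimal dose.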

P388 [2] = experiment: (§2) Compound was tested for antitumor activity against P388 Murine leukemia in BDF1 female mice at a dose of 12.8 mg/kg per injection; assay type: functional, Mus musculus; parameters: unit not given here; how it was run: as §1
P388 [3] = experiment: Compound was tested for antitumor activity against P388 Murine leukemia in BDF1 female mice at a dose of 1.6 mg/kg per injection (MST treated / MST control x 100); assay type: functional, Mus musculus; how it was run: as §1
Mus musculus [4] = experiment: Average weight change of BDF1 female mice at a dose of 1.6 mg/kg per injection; assay type: functional
How it was run: (§3)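 BDF1 female mice implanted ip with 10^6 ascites leukemia cells, then given the aziridinomitosene on day 1 only, six mice per dose. Average weight change is the weight difference between the treated and control groups.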

Mus musculus [5] = experiment: Average weight change of BDF1 female mice at a dose of 12.8 mg/kg per injection; assay type: functional; how it was run: as §3
[6] = Partition coefficient (logP); assay type: physicochemical; details: octanol/water
P388 [7] = experiment: Compound was tested for antitumor activity against P388 Murine leukemia in BDF1 female mice at a dose of 0.8 mg/kg per injection; assay type: functional, Mus musculus; how it was run: as §1
P388 [8] = experiment: Minimum effective dose determined against P-388 Murine leukemia in BDF1 female mice.; assay type: functional; details: Mus musculus, read-out: MED
Mus musculus [9] = experiment: Average weight change of BDF1 female mice at a dose of 0.8 mg/kg per injection; assay type: functional; how it was run: as §3
Mus musculus [10] = experiment: Average weight change of BDF1 female mice at a dose of 3.2 mg/kg per injection; assay type: functional; how it was run: as §3
Mus musculus [11] = experiment: Average weight change of BDF1 female mice at a dose of 6.4 mg/kg per injection; assay type: functional; how it was run: as §3
P388 [12] = experiment: Compound was tested for antitumor activity against P388 Murine leukemia in BDF1 female mice at a dose of 3.2 mg/kg per injection; assay type: functional, Mus musculus; how it was run: as §1
Mus musculus [13] = experiment: Average weight change of BDF1 female mice at a dose of 51.2 mg/kg per injection; assay type: functional; how it was run: as §3
Mus musculus [14] = experiment: Average weight change of BDF1 female mice at a dose of 25.6 mg/kg per injection; assay type: functional; how it was run: as §3
P388 [15] = experiment: Compound was tested for antitumor activity against P388 Murine leukemia in BDF1 female mice at a dose of 0.2 mg/kg per injection; assay type: functional, Mus musculus; how it was run: as §1
P388 [16] = experiment: Compound was tested for antitumor activity against P388 Murine leukemia in BDF1 female mice at a dose of 3.2 mg/kg per injection (MST treated / MST control x 100); assay type: functional, Mus musculus; how it was run: as §1
P388 [17] = experiment: Compound was tested for antitumor activity against P388 Murine leukemia in BDF1 female mice at a dose of 0.4 mg/kg per injection; assay type: functional, Mus musculus; how it was run: as §1
P388 [18] = experiment: Compound was tested for antitumor activity against P388 Murine leukemia in BDF1 female mice at a dose of 1.6 mg/kg per injection; assay type: functional, Mus musculus; how it was run: as §1
P388 [19] = experiment: Compound was tested for antitumor activity against P388 Murine leukemia in BDF1 female mice at a dose of 25.6 mg/kg per injection; assay type: functional, Mus musculus; how it was run: as §1
P388 [20] = experiment: Compound was tested for antitumor activity against P388 Murine leukemia in BDF1 female mice at a dose of 51.2 mg/kg per injection (MST treated / MST control x 100); assay type: functional, Mus musculus; how it was run: as §1
L1210 [21] = experiment: Compound was tested for antitumor activity against L-1210 Murine leukemia in BDF1 female mice at a dose of 12 mg/kg per injection; assay type: functional, Mus musculus
How it was run: (§4)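 L-1210 run per NCI protocol. 10^6 ascites cells implanted ip into BDF1 female mice. Aziridinomitosene given on day 1 only, six mice per dose, with a control group of 36 mice. Median survival time in days is recorded, and %T/C = MST treated/MST control × 100, with 125 taken as significant.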

L1210 [22] = experiment: Compound was tested for antitumor activity against L-1210 Murine leukemia in BDF1 female mice at a dose of 48 mg/kg per injection; assay type: functional, Mus musculus; how it was run: as §4
Mus musculus [23] = experiment: Average weight change of BDF1 female mice at a dose of 12 mg/kg per injection; assay type: functional; how it was run: as §3
Mus musculus [24] = experiment: Average weight change of BDF1 female mice at a dose of 48 mg/kg per injection; assay type: functional; how it was run: as §3
Mus musculus [25] = experiment: Average weight change of BDF1 female mice at a dose of 24 mg/kg per injection; assay type: functional; how it was run: as §3
L1210 [26] = experiment: Compound was tested for antitumor activity against L-1210 Murine leukemia in BDF1 female mice at a dose of 24 mg/kg per injection; assay type: functional, Mus musculus; how it was run: as §4
Mus musculus [27] = experiment: Average weight change of BDF1 female mice at a dose of 6 mg/kg per injection; assay type: functional; how it was run: as §3
L1210 [28] = experiment: Compound was tested for antitumor activity against L-1210 Murine leukemia in BDF1 female mice at a dose of 6 mg/kg per injection; assay type: functional, Mus musculus; how it was run: as §4
P388 [29] = experiment: Compound was tested for antitumor activity against P388 Murine leukemia in BDF1 female mice at a dose of 25.6 mg/kg per injection (MST treated / MST control x 100); assay type: functional, Mus musculus; how it was run: as §1
P388 [30] = experiment: as §2; assay type: functional, Mus musculus; how it was run: as §1
P388 [31] = experiment: Compound was tested for antitumor activity against P388 Murine leukemia in BDF1 female mice at a dose of 51.2 mg/kg per injection; assay type: functional, Mus musculus; how it was run: as §1
L1210 [32] = experiment: Compound was tested for antitumor activity against L-1210 Murine leukemia in BDF1 female mice at dose of 40 mg/kg inj; assay type: functional, Mus musculus; how it was run: as §4
Mus musculus [33] = experiment: Average weight change of BDF1 female mice at a dose of 16 mg/kg per injection; assay type: functional; how it was run: as §3
Mus musculus [34] = experiment: Average weight change of BDF1 female mice at a dose of 32 mg/kg per injection; assay type: functional; how it was run: as §3
P388 [35] = experiment: Compound was tested for antitumor activity against P388 Murine leukemia in BDF1 female mice at a dose of 32 mg/kg per injection; assay type: functional, Mus musculus; how it was run: as §1
L1210 [36] = experiment: Compound was tested for antitumor activity against L-1210 Murine leukemia in BDF1 female mice at dose of 20 mg/kg inj; assay type: functional, Mus musculus; how it was run: as §4
Mus musculus [37] = experiment: Average weight change of BDF1 female mice at a dose of 8 mg/kg per injection; assay type: functional; how it was run: as §3
P388 [38] = experiment: Compound was tested for antitumor activity against P388 Murine leukemia in BDF1 female mice at a dose of 16 mg/kg per injection; assay type: functional, Mus musculus; how it was run: as §1
P388 [39] = experiment: Compound was tested for antitumor activity against P388 Murine leukemia in BDF1 female mice at a dose of 64 mg/kg per injection; assay type: functional, Mus musculus; how it was run: as §1
P388 [40] = experiment: Compound was tested for antitumor activity against P388 Murine leukemia in BDF1 female mice at a dose of 8 mg/kg per injection; assay type: functional, Mus musculus; how it was run: as §1
Mus musculus [41] = experiment: Average weight change of BDF1 female mice at a dose of 64 mg/kg per injection; assay type: functional; how it was run: as §3
P388 [42] = experiment: Compound was tested for antitumor activity against P388 Murine leukemia in BDF1 female mice at a dose of 1.6 mg/kg per injection given as MST treated / MST control x 100; assay type: functional, Mus musculus; how it was run: as §1

Structure (SMILES) | MST (P388 [1]) | MST (P388 [2]) | Weight change (Mus musculus [4]) [g] | Weight change (Mus musculus [5]) [g] | logP [6] | MST (P388 [7]) [days] | minimal effective dose (P388 [8]) [mg/kg] | Weight change (Mus musculus [10]) [g] | Weight change (Mus musculus [11]) [g] | Weight change (Mus musculus [13]) [g] | Weight change (Mus musculus [14]) [g] | T/C (P388 [16]) [%] | MST (P388 [19]) [% T/C] | MST (P388 [30]) [days] | also measured
COC1=C(C)C(=O)c2c(c(COC(N)=O)c3n2CC2C3N2C)C1=O (stereo unspecified) | 213 days | 213 | -0.2 | -1.7 | 1.28 | 150 | 0.8 | 0.5 | -0.3 | – | – | – | – | – | T/C (P388 [3]): 156%; Weight change (Mus musculus [9]): 0.8 g; MST (P388 [12]): 188 days
CC1=C(N2CC2C)C(=O)c2c(COC(N)=O)c3n(c2C1=O)CC1C3N1C (stereo unspecified) | 194 %T/C | 238 | 0 | -0.5 | 1.23 | 125 | 0.2 | 0 | -0.4 | -1.3 | -1 | 163 | – | – | T/C (P388 [15]): 125%; MST (P388 [17]): 138 days; MST (P388 [18]): 156 days
COC1=C(C)C(=O)c2c(c(COC(N)=O)c3n2CC2NC32)C1=O (stereo unspecified) | 122 %T/C | 139 | – | -0.8 | 0.87 | – | 12.8 | -0.4 | 0 | – | -0.4 | 122 | 167 | – | –
CC1=C(N2CC2)C(=O)c2c(COC(N)=O)c3n(c2C1=O)CC1NC31 (stereo unspecified) | – | 172 | 1 | 0.9 | 0.3 | 111 | 1.6 | 1 | – | – | -0.4 | 144 | – | – | T/C (P388 [20]): 206%; % T/C (L1210 [21]): 122%; MST (L1210 [22]): 131 days; Weight change (Mus musculus [23]): -1.3 g; Weight change (Mus musculus [24]): -4.2 g; Weight change (Mus musculus [25]): -2.6 g; MST (L1210 [26]): 120 days; Weight change (Mus musculus [27]): -0.4 g; Weight change (Mus musculus [9]): 0.9 g; % T/C (L1210 [28]): 118%; T/C (P388 [29]): 189%
CC1=C(N2CC2C)C(=O)c2c(COC(N)=O)c3n(c2C1=O)CC1NC31 (stereo unspecified) | 144 %T/C | – | 0 | -0.5 | 0.82 | – | 1.6 | 0 | -0.4 | -1.3 | -1 | – | 181 | 156 | T/C (P388 [3]): 125%; MST (P388 [31]): 219 days; MST (P388 [12]): 138 days
CC1=C(N2CC2)C(=O)c2c(COC(N)=O)c3n(c2C1=O)CC1C3N1C (stereo unspecified) | 172 %T/C | 172 | -1.3 | -1.9 | 0.71 | – | 1.6 | 0 | -1.1 | -2.5 | -2.2 | 117 | 239 | – | MST (P388 [31]): 139 days; MST (P388 [18]): 122 days
C#CCNC1=C(C)C(=O)c2c(c(COC(N)=O)c3n2CC2NC32)C1=O (stereo unspecified) | – | – | – | – | 1.21 | – | 16 | – | – | – | – | – | – | – | T/C (L1210 [32]): 140%; Weight change (L1210 [32]): -2.8 g; Weight change (Mus musculus [33]): -0.3 g; Weight change (Mus musculus [34]): 0 g; MST (P388 [35]): 144 days; T/C (L1210 [36]): 122%; Weight change (L1210 [36]): -1.8 g; Weight change (Mus musculus [37]): -0.2 g; MST (P388 [38]): 128 days; MST (P388 [39]): 172 days; MST (P388 [40]): 122 days; Weight change (Mus musculus [41]): -0.9 g
CC1=C(N)C(=O)c2c(COC(N)=O)c3n(c2C1=O)CC1C3N1C (stereo unspecified) | – | – | – | -0.4 | – | – | – | – | – | – | -0.1 | – | 100 | 100 | T/C (P388 [42]): 211%
CC1=C(N)C(=O)c2c(COC(N)=O)c3n(c2C1=O)CC1NC31 (stereo unspecified) | 117 %T/C | – | – | -0.8 | 0.23 | – | 25.6 | – | -1.2 | – | -0.8 | – | 128 | 117 | T/C (L1210 [21]): 100%; MST (L1210 [22]): 94 days; Weight change (Mus musculus [23]): 0 g; Weight change (Mus musculus [24]): 0.2 g; T/C (P388 [42]): 211%; Weight change (Mus musculus [25]): -0.3 g; MST (L1210 [26]): 100 days; Weight change (Mus musculus [27]): 0.1 g; T/C (L1210 [28]): 100%
